≈ marks a conversion by molar mass, not a printed value. Calls of active or inactive are those of the source. No cut-off for these calls is given here.
Assays:
[1] = tested on: Mycobacterium tuberculosis; assay: Antimycobacterial activity against Mycobacterium tuberculosis H37Rv infected in human A-THP1 macrophages assessed as viability of infected macrophages incubated for 96 hrs by fluorescence microplate assay; format: functional, organism-based
In short: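 THP-1 cells differentiated with 50 ng/mL PMA for 72 h, infected with log-phase H37Rv (MOI 10, 2 h), and extracellular bacteria killed with 50 µg/mL amikacin for 1 h. Cells detached and seeded at 5×10⁵/mL in RPMI-10% FBS with PMA onto pre-dispensed compound, 96 h at 37°C, 5% CO₂. Macrophage viability by 0.05% resazurin fluorescence.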

Escherichia coli [2] = assay: Antibiotic activity against Escherichia coli BW25113 assessed as reduction in bacterial cell growth by measuring resazurin reduction incubated for 6 days by fluorescence microplate based assay; format: functional; details: BW25113, 144 h, time 6 day
In short: (§1)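 E. coli BW25113, E. coli ΔtolC and S. aureus SH1000 were cultured and tested in cation-adjusted Mueller Hinton II broth. Viability was read by adding resazurin and measuring resorufin fluorescence at Ex 530 nm / Em 590 nm.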

Klebsiella pneumoniae = assay: Antibiotic activity against Klebsiella pneumoniae LMG 2095 assessed as reduction in bacterial cell growth by measuring resazurin reduction incubated for 6 days by fluorescence microplate based assay; format: functional; details: LMG 2095, 144 h, time 6 day
Mycobacterium marinum [3] = assay: in vivo antimycobacterial efficacy in Mycobacterium marinum infected zebrafish larvae assessed as reduction in bacterial burden at 0.25 to 2 micog/ml measured after 2 to 4 days off post infection; format: functional, organism-based; details: time 2-4 day
Bacillus subtilis = assay: Antibiotic activity against Bacillus subtilis ATCC6633 assessed as reduction in bacterial cell growth by measuring resazurin reduction incubated for 6 days by fluorescence microplate based assay; format: functional; details: ATCC6633, 144 h, time 6 day
Mycobacterium marinum [4] = assay: In vivo antimycobacterial efficacy in Mycobacterium marinum expressing Wasabi infected zebrafish larvae assessed as prolongation of survival treated for 4 days after 1 day post infection; format: functional, organism-based; details: dose 0.3-1.2 µM, time 4.0 day, DDE = dose-dependent effect
In short: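 Golden mutant or Tg(mpeg1:mCherry) zebrafish embryos were dechorionated and anaesthetised in 0.016% tricaine. At 30 hpf, 2–3 nL containing about 200–250 cfu of Wasabi-expressing M. marinum M (pTEC15) was injected into the caudal vein. The inoculum was confirmed by plating on 7H10. Embryos were kept in E3 at 28.5 °C, 12 per well, to follow infection and survival.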

[5] = tested on: Mycobacterium tuberculosis; assay: Bactericidal activity against Non-replicating Mycobacterium tuberculosis ss18b-lux assessed as bacterial killing by measuring CFU after 1 week; format: functional, organism-based; details: time 1.0 weeks, DDE = dose-dependent effect
In short: (§2)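 Streptomycin-dependent 18b-lux starved of streptomycin for 14 days (OD600 reset to 0.2 on days 7 and 13) to become non-replicating. Diluted to OD600 0.15 on dispensed compound and held at 37°C. On day 7, active wells plated on 7H11-OADC with 50 µg/mL streptomycin and incubated up to 8 weeks for cfu.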

[6] = tested on: Mycobacterium tuberculosis; assay: Inhibition of Ndh2 in Mycobacterium tuberculosis assessed as decrease in ATP concentration measured after 24 hrs; details: DDE = dose-dependent effect
In short: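 Log-phase H37Rv diluted to OD600 0.01 in complete 7H9 and exposed in 96-well plates to compound added from a 100× DMSO stock, at 37°C. ATP measured with BacTiter-Glo luminescence after 4 and 24 h; three independent experiments.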

[7] = tested on: Mycobacterium tuberculosis; assay: Bactericidal activity against Non-replicating Mycobacterium tuberculosis ss18b-lux assessed as decrease in colony forming unit measured at 4.8 uM after 1 weeks; format: functional; in short: as §2
[8] = tested on: Mycobacterium tuberculosis; assay: Antibiotic activity against Mycobacterium tuberculosis H37Rv assessed as reduction in bacterial cell growth by measuring resazurin reduction incubated for 6 days by fluorescence microplate based assay; format: functional; details: 144 h, time 6 day
[9] = Octanol/PBS partition coefficient, logD of compound at pH 7.4 measured after 2 hrs by shake flask method; format: physicochemical; details: octanol/water, pH 7.4, 2 h
In short: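 A 10 mM DMSO stock was diluted 50-fold into 1:1 octanol:PBS pH 7.4 and shaken gently for 2 h at room temperature. Each phase was diluted 50-fold in MeOH and quantified by LC-MS/MS. LogD = log of the octanol/PBS concentration ratio from mass signals. Run in triplicate.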

[10] = Toxicity in noninfected zebrafish larvae assessed as toxic effect; parameters: species or system Danio rerio; details: in vivo
[11] = tested on: Mycobacterium tuberculosis; assay: Antimycobacterial activity against Mycobacterium tuberculosis H37Rv assessed as reduction in bacterial cell growth by measuring resazurin reduction incubated for 6 days by fluorescence microplate based assay; format: functional; details: time 6 day
[12] = tested on: Mycobacteroides abscessus; assay: Antibiotic activity against Mycobacterium abscessus CIP104536, Smooth variant assessed as reduction in bacterial cell growth by measuring resazurin reduction incubated for 6 days by fluorescence microplate based assay; format: functional; details: 144 h, time 6 day
[13] = tested on: Mycolicibacterium smegmatis; assay: Antibiotic activity against Mycobacterium smegmatis mc2155 assessed as reduction in bacterial cell growth by measuring resazurin reduction incubated for 6 days by fluorescence microplate based assay; format: functional; details: mc2155, 144 h, time 6 day
Mycobacterium marinum [14] = assay: In vivo antimycobacterial efficacy in Mycobacterium marinum expressing Wasabi infected zebrafish larvae assessed as prolongation of survival time at 4.8 uM treated for 4 days after 1 day post infection; format: functional; details: time 4 day
Mycobacterium marinum [15] = assay: Antibiotic activity against Mycobacterium marinum M strain assessed as reduction in bacterial cell growth by measuring resazurin reduction incubated for 6 days by fluorescence microplate based assay; format: functional; details: 144 h, time 6 day
Mycobacterium avium = assay: Antibiotic activity against Mycobacterium avium TMC 724, ATCC-25291 assessed as reduction in bacterial cell growth by measuring resazurin reduction incubated for 6 days by fluorescence microplate based assay; format: functional; details: TMC 724, ATCC-25291, 144 h, time 6 day
[16] = tested on: Mycobacteroides abscessus; assay: Antibiotic activity against Mycobacterium abscessus CIP104536, Rough variant assessed as reduction in bacterial cell growth by measuring resazurin reduction incubated for 6 days by fluorescence microplate based assay; format: functional; details: 144 h, time 6 day
[17] = Metabolic stability in mouse liver microsomes; format: ADME, Microsome
Escherichia coli [18] = assay: Antibiotic activity against Escherichia coli deltatolC BW25113 deltatolC assessed as reduction in bacterial cell growth by measuring resazurin reduction incubated for 6 days by fluorescence microplate based assay; format: functional; details: 144 h, time 6 day; in short: as §1
[19] = tested on: Mycobacterium tuberculosis; assay: Bactericidal activity against replicating Mycobacterium tuberculosis H37Rv assessed as reduction in colony forming unit measured at 2 to 4 times of MIC after 1 to 2 weeks; format: functional; details: time 1-2 weeks
In short: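 Mid-log H37Rv in 7H9-GTy-OADC diluted to OD600 0.02 (~1×10⁶ cfu/mL) and exposed to compound in 96-well replica plates for 1 or 2 weeks. For the 3 lowest concentrations without visible growth, serial 10-fold dilutions plated on 7H11-OADC and cfu counted over 6 weeks at 37°C. Four independent experiments; log10 cfu/mL ± SD.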

[20] = Toxicity in noninfected zebrafish larvae assessed as larval development; parameters: species or system Danio rerio; details: in vivo
Staphylococcus aureus = assay: Antibiotic activity against Staphylococcus aureus SH1000 assessed as reduction in bacterial cell growth by measuring resazurin reduction incubated for 6 days by fluorescence microplate based assay; format: functional; details: SH1000, 144 h, time 6 day; in short: as §1
Pseudomonas aeruginosa = assay: Antibiotic activity against Pseudomonas aeruginosa POA1 assessed as reduction in bacterial cell growth by measuring resazurin reduction incubated for 6 days by fluorescence microplate based assay; format: functional; details: POA1, 144 h, time 6 day

CC(C)[C@H]1CO[C@]23CCN(Cc4ccc(C(F)(F)F)cc4)C[C@H]2CCC(=O)N13
IC50 [1]: 460 nM | MIC (Escherichia coli [2]): > 100 µM | MIC (Klebsiella pneumoniae): > 100 µM | Activity (Mycobacterium marinum [3]): Active | MIC (Bacillus subtilis): > 100 µM | Activity (Mycobacterium marinum [4]): Dde | Activity [5]: Dde | inhibition [6]: Dde | Activity [7]: 1 log10CFU | MIC [8]: 0.1 µM (≈ 0.0396 µg/mL) | logD [9]: 3.4 | Activity [10]: Non-Toxic | MIC98 [11]: 0.1 µM (≈ 0.0396 µg/mL) | MIC [12]: 5 µM (≈ 1.98 µg/mL) | MIC [13]: 1.3 µM (≈ 0.515 µg/mL) | Time (Mycobacterium marinum [14]): 3 days | MIC (Mycobacterium marinum [15]): 0.19 µM (≈ 0.0753 µg/mL) | MIC (Mycobacterium avium): 0.55 µM (≈ 0.218 µg/mL) | MIC [16]: 6.3 µM (≈ 2.5 µg/mL) | Drug metabolism [17]: Metabolite_Detected | MIC (Escherichia coli [18]): 100 µM (≈ 39.6 µg/mL) | Activity [19]: 0.8 log10CFU | Activity [20]: Non-Toxic | MIC (Staphylococcus aureus): > 100 µM | MIC (Pseudomonas aeruginosa): > 100 µM
